{"source": "ChEMBL document CHEMBL5712910", "about": "“Histone methyltransferases EHMT1 and EHMT2 (GLP/G9A) maintain PARP inhibitor resistance in high-grade serous ovarian carcinoma” (Clin Epigenetics, 2019)", "key": {"Olaparib-resistant PEO1 [1]": {"test_system": "Olaparib-resistant PEO1", "experiment": "Antitumor activity against human Olaparib-resistant PEO1 cells assessed as H3K9me2 protein level for 72 hrs by immunoblot analysis", "type": "functional, cell-based", "summary_of_the_method": "(§1)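 PEO1-OR cells treated 72 h with DMSO or UNC0642 at two-fold dilutions from 2 μM to 125 nM. Histone extracts immunoblotted for H3K9me2, with H3K27me3 as a specificity check; densitometry normalized to total H3. For immunofluorescence, cells were fixed on coverslips in 4% paraformaldehyde and permeabilized with 0.2% Triton X-100, with DAPI counterstain.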"}, "Olaparib-resistant PEO1 [2]": {"test_system": "Olaparib-resistant PEO1", "experiment": "Antitumor activity against human Olaparib-resistant PEO1 cells assessed as H3K9me2 protein level at 500 nM for 72 hrs by immunofluorescence analysis", "type": "functional, cell-based", "summary_of_the_method": "as §1"}, "Olaparib-resistant PEO1 [3]": {"test_system": "Olaparib-resistant PEO1", "experiment": "Induction of cell cycle arrest in human Olaparib-resistant PEO1 cells assessed as accumulation of cells in G2 phase pretreated for 72 hrs by UNC0642 follwed by compound addition at 1 uM incubated for 72 hrs by propidium iodide staining based flow cytometry analysis (reference value: 23.2 %)", "type": "functional"}, "Olaparib-resistant PEO1 [4]": {"test_system": "Olaparib-resistant PEO1", "experiment": "Induction of cell cycle arrest in human Olaparib-resistant PEO1 cells assessed as accumulation of cells in S phase pretreated for 72 hrs by UNC0642 follwed by compound addition at 1 uM incubated for 72 hrs by propidium iodide staining based flow cytometry analysis (reference value: 21.9%)", "type": "functional"}, "Olaparib-resistant PEO1 [5]": {"test_system": "Olaparib-resistant PEO1", "experiment": "Induction of cell cycle arrest in human Olaparib-resistant PEO1 cells assessed as accumulation of cells in G1 phase pretreated for 72 hrs by UNC0642 follwed by compound addition at 1 uM incubated for 72 hrs by propidium iodide staining based flow cytometry analysis (reference value: 52.9%)", "type": "functional"}, "Olaparib-resistant PEO1 [6]": {"test_system": "Olaparib-resistant PEO1", "experiment": "Inhibition of EHMT1/2 in human Olaparib-resistant PEO1 cells assessed as reduction in Cyclin A protein level at 1 uM for 72 hrs by immunoblot analysis", "type": "functional, cell-based", "summary_of_the_method": "(§2)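 PEO1-OR cells were treated with olaparib and/or UNC0642 as for the cell-cycle experiment. Total RIPA lysates were immunoblotted for cell-cycle proteins, and band intensity was normalized to actin, relative to the non-pretreated control.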"}, "Olaparib-resistant PEO1 [7]": {"test_system": "Olaparib-resistant PEO1", "experiment": "Inhibition of EHMT1/2 in human Olaparib-resistant PEO1 cells assessed as reduction in Cyclin B1 protein level at 1 uM for 72 hrs by immunoblot analysis", "type": "functional, cell-based", "summary_of_the_method": "as §2"}, "Olaparib-resistant PEO1 [8]": {"test_system": "Olaparib-resistant PEO1", "experiment": "Inhibition of EHMT1/2 in human Olaparib-resistant PEO1 cells assessed as reduction in total CDC25C protein level at 1 uM for 72 hrs by immunoblot analysis", "type": "functional, cell-based", "summary_of_the_method": "as §2"}, "[9]": {"biological_target": "T1, Histone-lysine N-methyltransferase EHMT1 (Homo sapiens) (UniProt Q9H9B1)", "T1 sequence (whole entry)": "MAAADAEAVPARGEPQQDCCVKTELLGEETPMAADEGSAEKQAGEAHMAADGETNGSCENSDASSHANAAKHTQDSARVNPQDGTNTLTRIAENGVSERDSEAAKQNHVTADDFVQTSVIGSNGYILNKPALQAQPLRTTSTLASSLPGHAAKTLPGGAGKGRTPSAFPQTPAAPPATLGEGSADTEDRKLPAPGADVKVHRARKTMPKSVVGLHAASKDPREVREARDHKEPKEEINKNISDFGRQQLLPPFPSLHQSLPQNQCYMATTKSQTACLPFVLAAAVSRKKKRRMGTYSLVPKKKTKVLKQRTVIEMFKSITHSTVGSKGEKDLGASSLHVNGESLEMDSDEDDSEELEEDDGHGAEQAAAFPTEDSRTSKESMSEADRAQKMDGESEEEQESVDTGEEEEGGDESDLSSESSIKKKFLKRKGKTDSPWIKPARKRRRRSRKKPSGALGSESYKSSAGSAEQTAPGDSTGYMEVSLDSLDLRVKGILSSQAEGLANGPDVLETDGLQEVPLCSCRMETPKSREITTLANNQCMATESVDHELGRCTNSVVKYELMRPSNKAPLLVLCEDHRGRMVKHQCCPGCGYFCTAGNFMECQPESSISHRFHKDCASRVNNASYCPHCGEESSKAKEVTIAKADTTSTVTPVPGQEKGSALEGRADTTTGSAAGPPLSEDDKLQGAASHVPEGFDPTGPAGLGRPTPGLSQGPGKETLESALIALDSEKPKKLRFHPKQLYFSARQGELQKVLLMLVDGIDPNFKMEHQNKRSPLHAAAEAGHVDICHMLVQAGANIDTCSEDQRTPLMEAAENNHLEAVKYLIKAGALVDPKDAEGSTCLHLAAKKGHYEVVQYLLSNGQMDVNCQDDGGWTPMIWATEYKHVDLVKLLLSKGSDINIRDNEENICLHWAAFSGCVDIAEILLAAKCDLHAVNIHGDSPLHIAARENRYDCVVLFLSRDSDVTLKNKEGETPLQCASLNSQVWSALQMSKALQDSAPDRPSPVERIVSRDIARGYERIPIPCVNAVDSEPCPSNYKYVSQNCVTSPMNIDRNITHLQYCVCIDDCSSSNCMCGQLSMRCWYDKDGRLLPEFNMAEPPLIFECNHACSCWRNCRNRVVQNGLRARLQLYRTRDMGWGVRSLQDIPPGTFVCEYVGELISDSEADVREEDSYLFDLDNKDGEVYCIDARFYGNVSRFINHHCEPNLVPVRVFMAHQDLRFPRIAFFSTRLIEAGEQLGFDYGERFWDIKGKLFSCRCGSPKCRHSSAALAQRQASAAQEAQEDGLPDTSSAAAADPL", "experiment": "Inhibition of EHMT1 in human Olaparib-resistant PEO1 cells assessed as reduction in CDC25C phosphorylation at 1 uM for 72 hrs by immunoblot analysis", "type": "cell-based", "summary_of_the_method": "as §2"}, "Olaparib-resistant PEO1 [10]": {"test_system": "Olaparib-resistant PEO1", "experiment": "Induction of cell cycle arrest in human Olaparib-resistant PEO1 cells assessed as accumulation of cells in G2 phase pretreated for 72 hrs by vehicle follwed by compound addition at 1 uM incubated for 72 hrs by propidium iodide staining based flow cytometry analysis (reference value: 20.7%)", "type": "functional"}, "Olaparib-resistant PEO1 [11]": {"test_system": "Olaparib-resistant PEO1", "experiment": "Induction of cell cycle arrest in human Olaparib-resistant PEO1 cells assessed as accumulation of cells in S phase pretreated for 72 hrs by vehicle follwed by compound addition at 1 uM incubated for 72 hrs by propidium iodide staining based flow cytometry analysis (reference value: 21.5%)", "type": "functional"}, "Olaparib-resistant PEO1 [12]": {"test_system": "Olaparib-resistant PEO1", "experiment": "Induction of cell cycle arrest in human Olaparib-resistant PEO1 cells assessed as accumulation of cells in G1 phase pretreated for 72 hrs by vehicle follwed by compound addition at 1 uM incubated for 72 hrs by propidium iodide staining based flow cytometry analysis (reference value: 54.7%)", "type": "functional"}}, "note": "The source made the active and inactive calls. No cut-off for these calls is given here."}
{"smiles": "COc1cc2c(NC3CCN(C(C)C)CC3)nc(N3CCC(F)(F)CC3)nc2cc1OCCCN1CCCC1", "values": [{"measurement": "Activity", "setting": "Olaparib-resistant PEO1 [1]", "value": "Active"}, {"measurement": "Activity", "setting": "Olaparib-resistant PEO1 [2]", "value": "Active"}, {"measurement": "Activity", "setting": "Olaparib-resistant PEO1 [3]", "value": 22.5, "unit": "%"}, {"measurement": "Activity", "setting": "Olaparib-resistant PEO1 [4]", "value": 23.4, "unit": "%"}, {"measurement": "Activity", "setting": "Olaparib-resistant PEO1 [5]", "value": 51.7, "unit": "%"}, {"measurement": "Activity", "setting": "Olaparib-resistant PEO1 [6]", "value": "Active"}, {"measurement": "Activity", "setting": "Olaparib-resistant PEO1 [7]", "value": "Active"}, {"measurement": "Activity", "setting": "Olaparib-resistant PEO1 [8]", "value": "Active"}, {"measurement": "inhibition", "setting": "[9]", "value": "Active"}, {"measurement": "Activity", "setting": "Olaparib-resistant PEO1 [10]", "value": 21.5, "unit": "%"}, {"measurement": "Activity", "setting": "Olaparib-resistant PEO1 [11]", "value": 22.8, "unit": "%"}, {"measurement": "Activity", "setting": "Olaparib-resistant PEO1 [12]", "value": 53.3, "unit": "%"}]}
